These results are taken from publication PMC5497587 (Molecular pharmaceutics, 2017).

The test system of data set [1] is human and guinea pig smooth muscle tissue. The note with it: cited from earlier work.
For data set [2] the following is noted: cited from earlier work.
The test system of data set [3] is airway hyperresponsiveness and airway eosinophilia. The note with it: cited from earlier work.
Data set [4] deals with inflammatory cells in bronchoalveolar lavage fluid. Put plainly: Inflammatory cells in BALF of ova s/c BALB/c mice. Type of data set: in vivo, mouse. The essentials: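 Male BALB/c mice (5–10 wk), ova-sensitised/challenged, 10 per group; dexamethasone 4 mg/kg i.p. daily for 8 days (10% DMSO/40% propylene glycol/50% PBS); test compounds 100 mg/kg b.i.d. by gavage for 5 days. BAL with 1 ml Ca/Mg-free PBS, RBC lysis, Fc block, 30 min 4 °C antibody staining. CD45+ count gives cells/ml; CCR3+/GR1+/CD4+/CD11b+ frequencies × total; mean ± SEM versus vehicle.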

The subject of data set [5] is GABAARs expressed on splenocytes. Put plainly: Automated patch-clamp electrophysiology for splenocytes. The data set is classed as cell-based, mouse. The note with it: splenocytes from ova s/c mice.

Regarding `C#Cc1ccc2c(c1)C(c1ccccc1F)=N[C@H](C)c1c(C(=O)OCC)ncn1-2` [SH-053-2′F-R-CH3], the “smooth muscle relaxation ex vivo” value in data set [1] is “relax human and guinea pig smooth muscle tissue”. In addition, the “blood brain barrier crossing” value in data set [2] is given as “can cross the blood brain barrier”.

Turning to `C=CCc1ccc(O)c(-c2ccc(O)c(CC=C)c2)c1` [honokiol], the “AHR and lung eosinophilia” value in data set [3] (acute and chronic administration, ova s/c mouse asthma model) was “reduced AHR and lung eosinophilia”.

Turning to `C[C@@H]1C[C@H]2[C@@H]3CCC4=CC(=O)C=C[C@]4(C)[C@@]3(F)[C@@H](O)C[C@]2(C)[C@@]1(O)C(=O)CO` [dexamethasone], the “AHR in ova s/c mice” value in data set [3] (dexamethasone treated ova s/c mice) is recorded as “reduced AHR”. In addition, in data set [4] (4 mg/kg i.p. for 8 days), the “CD4+ T cell population in BALF” value is recorded as “significantly reduced”. For the same compound, in data set [4] (i.p. 4 mg/kg daily for 8 days), the “CD11b+ leukocyte population in BALF” value is on record as “as did dexamethasone treatment” and the “eosinophils (CCR3+) in BALF by flow cytometry” value is given as “almost completely eliminated”. Besides, the “reduction of white blood cells in BALF” value in data set [4] (i.p. 4 mg/kg daily for 8 days, compared with compounds 1 and 2) is listed as “more pronounced”.

For the compound `NCc1cc(=O)[nH]o1` [muscimol], in data set [5], the “induced current change relative to current change induced by GABA” value is reported as “around 50%”.
